Measurements as given in ChEMBL document CHEMBL5678801, “A benzothiophene inhibitor of mitogen-activated protein kinase-activated protein kinase 2 inhibits tumor necrosis factor alpha production and has oral anti-inflammatory efficacy in acute and chronic models of inflammation” (J Pharmacol Exp Ther, 2010).

Assays:
[1] = target: MAP kinase-activated protein kinase 2 (Homo sapiens, UniProt P49137); assay: Binding affinity to recombinant N-terminal truncated MK2 (45 to 371 residues) (unknown origin) expressed in Escherichia coli assessed as dissociation constant measured after 15 mins by surface plasmon resonance spectroscopy analysis
In short: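 SPR on biotinylated MK2 captured on a streptavidin-coated CM5 chip, at 25°C. Running buffer was 10 mM HEPES, 150 mM NaCl, 0.005% P20, flowing at 60 μl/min. Compound at 1-100 nM was injected for 4 min, then dissociation was followed for 15 min. Real-time binding kinetics were recorded.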

[2] = target: T1, Phosphorylase b kinase gamma catalytic chain, liver/testis isoform (Homo sapiens, UniProt P15735); assay: Inhibition of PhKgamma2 (unknown origin)
T1 sequence (P15735 whole entry): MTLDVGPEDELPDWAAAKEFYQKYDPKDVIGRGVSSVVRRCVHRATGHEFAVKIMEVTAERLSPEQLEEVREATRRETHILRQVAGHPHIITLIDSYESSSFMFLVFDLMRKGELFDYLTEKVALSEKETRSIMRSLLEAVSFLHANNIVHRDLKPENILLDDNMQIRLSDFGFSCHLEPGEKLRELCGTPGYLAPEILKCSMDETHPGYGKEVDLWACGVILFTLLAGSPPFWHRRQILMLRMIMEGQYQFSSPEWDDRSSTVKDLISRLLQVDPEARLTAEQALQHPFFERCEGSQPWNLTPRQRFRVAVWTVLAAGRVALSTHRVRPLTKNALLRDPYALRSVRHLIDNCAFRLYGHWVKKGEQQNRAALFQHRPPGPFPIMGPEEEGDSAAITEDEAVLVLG
In short: (§1)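 Kinase panel: 200 kinases were first screened at 1 μM inhibitor for percent inhibition. Those above 50% inhibition were then titrated for IC50. MgATP was fixed at the Km(app) determined for each enzyme.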

[3] = target: T2, Tyrosine-protein kinase Mer (Homo sapiens, UniProt Q12866); assay: Inhibition of Mer (unknown origin); in short: as §1
T2 sequence (Q12866 whole entry): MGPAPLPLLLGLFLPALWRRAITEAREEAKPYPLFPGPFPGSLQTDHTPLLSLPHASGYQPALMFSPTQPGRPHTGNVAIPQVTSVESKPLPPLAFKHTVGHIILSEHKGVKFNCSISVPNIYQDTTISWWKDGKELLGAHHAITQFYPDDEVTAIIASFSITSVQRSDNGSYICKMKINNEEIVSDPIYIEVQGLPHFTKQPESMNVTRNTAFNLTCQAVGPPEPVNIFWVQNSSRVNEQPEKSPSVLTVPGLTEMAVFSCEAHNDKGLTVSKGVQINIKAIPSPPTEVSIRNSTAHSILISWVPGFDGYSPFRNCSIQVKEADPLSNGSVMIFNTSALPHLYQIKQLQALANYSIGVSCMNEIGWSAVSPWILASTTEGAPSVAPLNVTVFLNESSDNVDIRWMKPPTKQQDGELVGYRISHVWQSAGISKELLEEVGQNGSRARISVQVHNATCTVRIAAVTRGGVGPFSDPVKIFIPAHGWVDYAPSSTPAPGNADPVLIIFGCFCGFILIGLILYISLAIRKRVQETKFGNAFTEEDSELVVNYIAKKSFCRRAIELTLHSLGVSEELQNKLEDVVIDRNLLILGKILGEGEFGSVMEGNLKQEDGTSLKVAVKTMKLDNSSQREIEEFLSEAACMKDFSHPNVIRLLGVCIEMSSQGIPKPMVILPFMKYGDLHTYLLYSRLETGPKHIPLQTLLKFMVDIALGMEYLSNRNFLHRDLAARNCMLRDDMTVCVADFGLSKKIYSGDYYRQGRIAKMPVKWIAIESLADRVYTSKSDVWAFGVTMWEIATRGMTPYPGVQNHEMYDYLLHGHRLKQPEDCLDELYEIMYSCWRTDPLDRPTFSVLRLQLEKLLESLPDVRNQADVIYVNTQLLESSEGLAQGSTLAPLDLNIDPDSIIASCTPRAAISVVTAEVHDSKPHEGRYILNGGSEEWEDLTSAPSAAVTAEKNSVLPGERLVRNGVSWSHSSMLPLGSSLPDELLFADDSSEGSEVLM

[4] = target: Receptor-interacting serine/threonine-protein kinase 2 (Homo sapiens, UniProt O43353); assay: Inhibition of RIPK2 (unknown origin); in short: as §1
[5] = Inhibition of MK2 activity in LPS induced human U937 cells preincubated with compound for 1 hr followed by LPS induction and measured after 30 mins by Western blot analysis; type: functional, cell-based; details: u-937
In short: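 U937 cells were pretreated with compound for 1 h, then stimulated with LPS 100 ng/ml for 30 min at 37°C. Lysates were run on SDS-PAGE and Western blotted for p-Ser78-HSP27 and total HSP27, detected with fluorescent secondary antibodies and LiCor scanning. The phospho/total ratio was expressed against the LPS-only control. Single experiment repeated three times. 4-parameter fit.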

[6] = Plasma protein binding in human; type: ADME, cell-free; details: read-out: PPB (converted)
In short: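 Binding to rat and human plasma was measured in vitro by ultracentrifugation.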

[7] = Antiinflammatory activity in human PBMC cells assessed as inhibition of LPS induced IL-1 beta production preincubated for 1 hr followed by LPS stimulation and measured after 16 hrs by MSD analysis; type: functional, cell-based
In short: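 Human PBMCs were pretreated with compound for 1 h (<1% DMSO final), then stimulated with LPS 100 ng/ml at 37°C. Cytokines in culture media were read by MSD 4-plex: TNFα at 4 h; IL-1β, IL-6 and IL-8 at 16 h. Data are means ±S.E.M. of two independent experiments in duplicate, three donors. IC50 by 4-parameter nonlinear regression.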

[8] = Antiinflammatory activity in human Whole blood cell assessed as inhibition of LPS induced TNF alpha production preincubated for 1 hr followed by LPS stimulation and measured after 16 hrs by MSD analysis; type: functional, cell-based
[9] = Clearance in Sprague-Dawley rat plasma at 1 mg/kg measured upto 24 hrs by LC-MS/MS analysis; type: ADME, organism-based
In short: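 Male Sprague-Dawley rats (275-300 g), carotid-catheterized and acclimated overnight. Dosing was i.v. at 1 mpk (n=2) in 70% saline/20% PEG-400/10% ethanol, or oral at 3 mpk (n=3) as a suspension in 0.5% HPMC/Tween. Plasma drug was measured by LC-MS/MS. Cmax and Tmax were read from individual profiles. t½ came from the terminal log-linear slope and AUC by the linear trapezoidal rule. CL = dose/AUC0-∞, Vdss = CL×MRT, F = dose-normalized AUC po/iv.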

Rattus norvegicus = species on record: Rattus norvegicus; assay: Inhibition of rat MK2 assessed as unbound fraction
[10] = Plasma concentration in po dosed LPS-induced Lewis rat model at ED50 concentration measured after 5.5 hrs of initial dose by LC-MS/MS analysis; type: ADME, organism-based
In short: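 Male Lewis rats (225-250 g, 5 per group) were fasted 18 h, then dosed orally at 0.2-60 mg/kg as a suspension in 0.5% methylcellulose/0.025% Tween 20. LPS 1 mg/kg was given i.v. 4 h later. Blood was taken by cardiac puncture 90 min after LPS. Serum TNFα was read by ELISA and drug by LC-MS/MS, three independent experiments. 4-parameter fit. Unbound values were corrected with measured rat plasma protein binding.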

Chain of Receptor-interacting serine/threonine-protein kinase 2 (O43353 whole entry): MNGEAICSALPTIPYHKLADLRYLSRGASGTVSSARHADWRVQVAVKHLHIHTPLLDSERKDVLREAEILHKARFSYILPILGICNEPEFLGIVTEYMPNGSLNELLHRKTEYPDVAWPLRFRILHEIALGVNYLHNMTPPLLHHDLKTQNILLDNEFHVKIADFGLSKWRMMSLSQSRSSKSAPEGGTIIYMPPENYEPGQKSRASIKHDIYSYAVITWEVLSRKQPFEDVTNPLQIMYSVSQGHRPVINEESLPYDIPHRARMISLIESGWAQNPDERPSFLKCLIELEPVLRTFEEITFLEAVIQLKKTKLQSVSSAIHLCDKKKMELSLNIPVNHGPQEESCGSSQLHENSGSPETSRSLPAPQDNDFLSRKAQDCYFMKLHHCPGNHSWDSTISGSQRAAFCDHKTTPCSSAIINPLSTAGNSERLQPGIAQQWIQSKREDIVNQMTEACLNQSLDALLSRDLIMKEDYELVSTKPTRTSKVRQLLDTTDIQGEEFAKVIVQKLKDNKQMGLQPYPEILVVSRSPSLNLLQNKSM
Chain of MAP kinase-activated protein kinase 2 (P49137 whole entry, the tested form may be a part): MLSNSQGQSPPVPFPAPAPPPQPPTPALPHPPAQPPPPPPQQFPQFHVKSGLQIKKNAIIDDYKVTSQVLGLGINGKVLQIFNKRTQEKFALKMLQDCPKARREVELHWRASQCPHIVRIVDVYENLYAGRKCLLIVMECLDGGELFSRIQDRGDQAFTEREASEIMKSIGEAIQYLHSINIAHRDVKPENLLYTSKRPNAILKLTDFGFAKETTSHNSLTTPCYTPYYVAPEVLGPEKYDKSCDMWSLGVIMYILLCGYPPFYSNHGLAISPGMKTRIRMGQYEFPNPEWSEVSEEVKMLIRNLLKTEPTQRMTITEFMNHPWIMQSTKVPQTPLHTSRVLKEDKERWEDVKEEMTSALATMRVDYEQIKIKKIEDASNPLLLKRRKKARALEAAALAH

## Cc1ccc(-c2ccc3c(ccc4sc5c(c43)NC[C@@H](C)NC5=O)n2)cn1
[1]
  Kd: 5.9 nM
[2]
  IC50: 528 nM
[3]
  IC50: 76 nM
[4]
  IC50: 590 nM
[5]
  IC50: 201 nM
[6]
  fraction unbound: 0.064
[7]
  IC50: 2710 nM
[8]
  IC50: 1380 nM
[9]
  clearance: 10.3 mL/min/kg
Rattus norvegicus
  fEC50: 110 nM
[10]
  concentration at 5.5 h: 1400 nM
